Test results reported in ChEMBL document CHEMBL4402512, “In vitro and in silico elucidation of antidiabetic and anti-inflammatory activities of bioactive compounds from Momordica charantia L” (Bioorg Med Chem, 2019).
Active and inactive are the calls of the source. No cut-off for these calls is given here.

Experiments:
[1] = molecular target: Alpha amylase (Homo sapiens) (UniProt P0DUB6); assay: Inhibition of alpha-amylase (unknown origin) assessed as reduction in conversion of starch to glucose at 0.13 mM incubated for 1 hr relative to control
Alpha amylase (Homo sapiens), sequence (P0DUB6 whole entry, looked up): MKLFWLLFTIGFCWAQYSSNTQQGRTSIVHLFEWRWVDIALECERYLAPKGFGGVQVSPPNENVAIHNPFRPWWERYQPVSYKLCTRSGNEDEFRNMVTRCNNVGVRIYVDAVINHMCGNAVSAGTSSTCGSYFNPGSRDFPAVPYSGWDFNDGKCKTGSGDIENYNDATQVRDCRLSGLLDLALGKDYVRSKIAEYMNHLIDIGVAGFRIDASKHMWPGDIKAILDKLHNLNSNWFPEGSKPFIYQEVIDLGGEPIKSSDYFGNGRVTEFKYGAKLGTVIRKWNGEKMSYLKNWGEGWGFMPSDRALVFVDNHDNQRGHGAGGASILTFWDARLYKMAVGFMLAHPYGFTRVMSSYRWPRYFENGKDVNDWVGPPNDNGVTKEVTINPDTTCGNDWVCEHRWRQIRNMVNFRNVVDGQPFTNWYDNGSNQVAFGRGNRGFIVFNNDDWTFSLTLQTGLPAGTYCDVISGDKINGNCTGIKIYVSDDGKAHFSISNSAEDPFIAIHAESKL
Outline: (§1)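 α-Amylase inhibition was measured by a published protocol with minor modifications. Test compounds were added at 10 and 20 µL, stated as equivalent to 0.43 and 0.86 mM. Acarbose was used at 0.067 and 0.13 mM. Runs were in triplicate with three biological replications and averaged, reported as mean ± SD with one-way ANOVA.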

[2] = molecular target: Alpha amylase (Homo sapiens) (UniProt P0DUB6); assay: Inhibition of alpha-amylase (unknown origin) assessed as reduction in conversion of starch to glucose at 0.87 mM incubated for 1 hr relative to control; outline: as §1
Saccharomyces cerevisiae = assay: Inhibition of Saccharomyces cerevisiae alpha-glucosidase at 1.3 mM pre-incubated for 15 mins before p-nitrophenyl alpha-D-glucopyranoside substrate addition and measured after 30 mins
Outline: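 The enzyme was Saccharomyces cerevisiae α-glucosidase, assayed by a published protocol with slight modifications. Each compound was tested at two levels, 10 and 20 µL. Acarbose served as positive control. Runs were in triplicate with three biological replications, reported as mean ± SD and analysed by one-way ANOVA.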

RAW264.7 [3] = assay: Anti-inflammatory activity in mouse RAW264.7 cells assessed as reduction in IL-1beta mRNA expression at 25 uM pre-incubated for 1 hr before […] for 18 hrs by qRT-PCR analysis; type: functional, cell-based
Outline: (§2)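 RAW 264.7 murine macrophages grown in RPMI 1640 with 10% FBS, penicillin/streptomycin, 37 °C, 5% CO2. Seeded at 5.0 × 10^5 cells/well and held 24 h, then given 25 μM compound for 1 h before LPS (1 µg/mL) for a further 18 h. Total RNA was extracted, 500 ng was reverse-transcribed to cDNA, and target mRNA was quantified by qRT-PCR.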

RAW264.7 [4] = assay: Anti-inflammatory activity in mouse RAW264.7 cells assessed as reduction in TNFalpha mRNA expression at 25 uM pre-incubated for 1 hr before […] for 18 hrs by qRT-PCR analysis; type: functional, cell-based; outline: as §2
RAW264.7 [5] = assay: Anti-inflammatory activity in mouse RAW264.7 cells assessed as reduction in NFkappaB mRNA expression at 25 uM pre-incubated for 1 hr before […] for 18 hrs by qRT-PCR analysis; type: functional, cell-based; outline: as §2
RAW264.7 [6] = assay: Anti-inflammatory activity in mouse RAW264.7 cells assessed as reduction in iNOS mRNA expression at 25 uM pre-incubated for 1 hr before […] for 18 hrs by qRT-PCR analysis; type: functional, cell-based; outline: as §2
RAW264.7 [7] = assay: Anti-inflammatory activity in mouse RAW264.7 cells assessed as reduction in Cox2 mRNA expression at 25 uM pre-incubated for 1 hr before […] for 18 hrs by qRT-PCR analysis; type: functional, cell-based; outline: as §2
RAW264.7 [8] = assay: Anti-inflammatory activity in mouse RAW264.7 cells assessed as reduction in IL6 mRNA expression at 25 uM pre-incubated for 1 hr before […] for 18 hrs by qRT-PCR analysis; type: functional, cell-based; outline: as §2

Compound | inhibition [1] [%] | inhibition [2] [%] | inhibition (Saccharomyces cerevisiae) [%] | inhibition (RAW264.7 [3]) | inhibition (RAW264.7 [4]) | inhibition (RAW264.7 [5]) | inhibition (RAW264.7 [6]) | inhibition (RAW264.7 [7]) | inhibition (RAW264.7 [8])
C[C@H]1O[C@H](O[C@H]2[C@H](O)[C@@H](O)[C@@H](O[C@H]3[C@H](O)[C@@H](O)C(O)O[C@@H]3CO)O[C@@H]2CO)[C@H](O)[C@@H](O)[C@@H]1N[C@H]1C=C(CO)[C@@H](O)[C@H](O)[C@H]1O (some centres not stated) | 88 |  |  |  |  |  |  |  | 
COC(C)(C)/C=C/C[C@@H](C)[C@H]1CC[C@@]2(C)[C@@H]3C=C[C@@]45OC[C@]3(CC[C@]12C)[C@@H]4CC[C@H](O[C@@H]1O[C@H](CO)[C@@H](O)[C@@H](O)[C@H]1O)C5(C)C |  | 70.5 | 48.5 | Active | Active | Active | Active |  | 
O=C(O)c1cc(O[C@@H]2OC[C@@H](O)[C@H](O)[C@H]2O)ccc1O |  | 60.7 | 56.4 | Active |  | Active | Active | Active | Active
COC(C)(C)/C=C/C[C@@H](C)[C@H]1CC[C@@]2(C)[C@@H]3C=C[C@@]45OC[C@]3(CC[C@]12C)[C@@H]4CC[C@H](O[C@@H]1O[C@H](CO)[C@@H](O)[C@H](O)[C@H]1O)C5(C)C [MOMORDICOSIDE F1] |  | 63.5 | 35.9 | Active | Active | Active | Active | Active | 
COC(C)(C)/C=C/C[C@@H](C)[C@H]1CC[C@@]2(C)[C@@H]3[C@@H](O[C@@H]4O[C@H](CO)[C@@H](O)[C@H](O)[C@H]4O)C=C4[C@@H](CC[C@H](O)C4(C)C)[C@]3(C=O)CC[C@]12C |  | 69 | 47.5 | Active |  | Active | Active | Active | inactive
C[C@H](C/C=C/C(C)(C)O)[C@H]1CC[C@@]2(C)[C@@H]3C=C[C@@]45OC[C@]3(CC[C@]12C)[C@@H]4CC[C@H](O[C@@H]1O[C@H](CO)[C@@H](O)[C@@H](O)[C@H]1O)C5(C)C [MOMORDICOSIDE F2] |  | 63.7 | 42.4 | Active |  | Active | Active |  | 
C[C@H](C/C=C/C(C)(C)O)[C@H]1CC[C@@]2(C)[C@@H]3C=C[C@@]45OC[C@]3(CC[C@]12C)[C@@H]4CC[C@H](O[C@@H]1O[C@H](CO)[C@@H](O)[C@H](O)[C@H]1O)C5(C)C [MOMORDICOSIDE I] |  | 64.2 | 35.1 | Active |  | Active | Active | Active | Active
C[C@H](CC(O)C(O)C(C)(C)O)[C@H]1CC[C@@]2(C)[C@@H]3C=C[C@@]45OC[C@]3(CC[C@]12C)[C@@H]4CC[C@H](O[C@@H]1O[C@H](CO)[C@@H](O)[C@@H](O)[C@H]1O)C5(C)C (some centres not stated) |  | 66.4 | 49.4 | Active |  | Active | Active | Active | Active
